Measurements: ChEMBL document CHEMBL4689842, “EUbOPEN Chemogenomics Library wave 1” (2021)

Tested on: U2OS
Assay: Multiplex assay against U2OS
Type: toxicity, cell-based
Conditions: human
Outline: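 Phenotypes for tubulin, mitochondrial mass and membrane permeability are expressed as per cents of healthy-nucleus cells. Cells were stained live at seeding with Hoechst33342, BioTracker Green Microtubule Cytoskeleton Dye, MitoTracker Red and Annexin V Alexa Fluor 680, then imaged after compound addition on a CQ1 microscope at 37°C and 5% CO2. Machine-learning gating in CellPathfinder separated Hoechst high-intensity objects from normal cells, divided normal cells by nuclear state (healthy, pyknosed, fragmented) and divided pyknosed cells into mitotic or apoptotic.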

[1] = 12 h, 1 µM, compound concentration 1 uM, replicate 1
[2] = 12 h, 1 µM, compound concentration 1 uM, replicate 2
[3] = 12 h, 10 µM, compound concentration 10 uM, replicate 1
[4] = 12 h, 10 µM, compound concentration 10 uM, replicate 2
[5] = 24 h, 1 µM, compound concentration 1 uM, replicate 1
[6] = 24 h, 1 µM, compound concentration 1 uM, replicate 2
[7] = 24 h, 10 µM, compound concentration 10 uM, replicate 1
[8] = 24 h, 10 µM, compound concentration 10 uM, replicate 2
[9] = 48 h, 1 µM, compound concentration 1 uM, replicate 1
[10] = 48 h, 1 µM, compound concentration 1 uM, replicate 2
[11] = 48 h, 10 µM, compound concentration 10 uM, replicate 1
[12] = 48 h, 10 µM, compound concentration 10 uM, replicate 2

Cl.Cl.Nc1ncnc2c1c(-c1cccc(OCc3ccccc3)c1)cn2[C@H]1C[C@@H](CN2CCC2)C1
Population Apoptotic (%) [1]: 33% | Population Fragmented Nuclei (%) [1]: 13% | Population Healthy Nuclei (%) [1]: 70% | Population Hoechst High Intensity Objects (%) [1]: 5% | Population Membrane Permeable-Phenotype (%) [1]: 8% | Population Mitochondria Different-Phenotype (%) [1]: 58% | Population Mitotic Cells (%) [1]: 66% | Population Normal (%) [1]: 94% | Population Pyknosed Nuclei (%) [1]: 16% | Population Tubulin-Different-Phenotype (%) [1]: 38% | Total Cell Count [1]: 176 | Population Apoptotic (%) [2]: 29% | Population Fragmented Nuclei (%) [2]: 11% | Population Healthy Nuclei (%) [2]: 67% | Population Hoechst High Intensity Objects (%) [2]: 6% | Population Membrane Permeable-Phenotype (%) [2]: 3% | Population Mitochondria Different-Phenotype (%) [2]: 71% | Population Mitotic Cells (%) [2]: 70% | Population Normal (%) [2]: 93% | Population Pyknosed Nuclei (%) [2]: 20% | Population Tubulin-Different-Phenotype (%) [2]: 52% | Total Cell Count [2]: 55 | Population Apoptotic (%) [3]: 81% | Population Fragmented Nuclei (%) [3]: 23% | Population Healthy Nuclei (%) [3]: 41% | Population Hoechst High Intensity Objects (%) [3]: 9% | Population Membrane Permeable-Phenotype (%) [3]: 67% | Population Mitochondria Different-Phenotype (%) [3]: 100% | Population Mitotic Cells (%) [3]: 18% | Population Normal (%) [3]: 90% | Population Pyknosed Nuclei (%) [3]: 35% | Population Tubulin-Different-Phenotype (%) [3]: 100% | Total Cell Count [3]: 135 | Population Apoptotic (%) [4]: 85% | Population Fragmented Nuclei (%) [4]: 22% | Population Healthy Nuclei (%) [4]: 47% | Population Hoechst High Intensity Objects (%) [4]: 8% | Population Membrane Permeable-Phenotype (%) [4]: 77% | Population Mitochondria Different-Phenotype (%) [4]: 97% | Population Mitotic Cells (%) [4]: 14% | Population Normal (%) [4]: 91% | Population Pyknosed Nuclei (%) [4]: 29% | Population Tubulin-Different-Phenotype (%) [4]: 97% | Total Cell Count [4]: 90 | Population Apoptotic (%) [5]: 56% | Population Fragmented Nuclei (%) [5]: 10% | Population Healthy Nuclei (%) [5]: 69% | Population Hoechst High Intensity Objects (%) [5]: 4% | Population Membrane Permeable-Phenotype (%) [5]: 5% | Population Mitochondria Different-Phenotype (%) [5]: 62% | Population Mitotic Cells (%) [5]: 43% | Population Normal (%) [5]: 95% | Population Pyknosed Nuclei (%) [5]: 20% | Population Tubulin-Different-Phenotype (%) [5]: 34% | Total Cell Count [5]: 176 | Population Apoptotic (%) [6]: 28% | Population Fragmented Nuclei (%) [6]: 13% | Population Healthy Nuclei (%) [6]: 64% | Population Hoechst High Intensity Objects (%) [6]: 6% | Population Membrane Permeable-Phenotype (%) [6]: 4% | Population Mitochondria Different-Phenotype (%) [6]: 68% | Population Mitotic Cells (%) [6]: 71% | Population Normal (%) [6]: 93% | Population Pyknosed Nuclei (%) [6]: 21% | Population Tubulin-Different-Phenotype (%) [6]: 39% | Total Cell Count [6]: 50 | Population Apoptotic (%) [7]: 90% | Population Fragmented Nuclei (%) [7]: 25% | Population Healthy Nuclei (%) [7]: 30% | Population Membrane Permeable-Phenotype (%) [7]: 92% | Population Mitochondria Different-Phenotype (%) [7]: 100% | Population Mitotic Cells (%) [7]: 9% | Population Pyknosed Nuclei (%) [7]: 43% | Population Tubulin-Different-Phenotype (%) [7]: 100% | Total Cell Count [7]: 157 | Population Apoptotic (%) [8]: 92% | Population Fragmented Nuclei (%) [8]: 21% | Population Healthy Nuclei (%) [8]: 35% | Population Hoechst High Intensity Objects (%) [8]: 9% | Population Membrane Permeable-Phenotype (%) [8]: 93% | Population Mitochondria Different-Phenotype (%) [8]: 96% | Population Mitotic Cells (%) [8]: 7% | Population Normal (%) [8]: 90% | Population Pyknosed Nuclei (%) [8]: 42% | Population Tubulin-Different-Phenotype (%) [8]: 96% | Total Cell Count [8]: 104 | Population Apoptotic (%) [9]: 65% | Population Fragmented Nuclei (%) [9]: 10% | Population Healthy Nuclei (%) [9]: 73% | Population Hoechst High Intensity Objects (%) [9]: 2% | Population Membrane Permeable-Phenotype (%) [9]: 4% | Population Mitochondria Different-Phenotype (%) [9]: 34% | Population Mitotic Cells (%) [9]: 34% | Population Normal (%) [9]: 97% | Population Pyknosed Nuclei (%) [9]: 16% | Population Tubulin-Different-Phenotype (%) [9]: 23% | Total Cell Count [9]: 182 | Population Apoptotic (%) [10]: 47% | Population Fragmented Nuclei (%) [10]: 8% | Population Healthy Nuclei (%) [10]: 76% | Population Hoechst High Intensity Objects (%) [10]: 3% | Population Membrane Permeable-Phenotype (%) [10]: 12% | Population Mitochondria Different-Phenotype (%) [10]: 44% | Population Mitotic Cells (%) [10]: 52% | Population Normal (%) [10]: 96% | Population Pyknosed Nuclei (%) [10]: 15% | Population Tubulin-Different-Phenotype (%) [10]: 26% | Total Cell Count [10]: 55 | Population Apoptotic (%) [11]: 100% | Population Fragmented Nuclei (%) [11]: 30% | Population Healthy Nuclei (%) [11]: 7% | Population Hoechst High Intensity Objects (%) [11]: 12% | Population Membrane Permeable-Phenotype (%) [11]: 100% | Population Mitochondria Different-Phenotype (%) [11]: 100% | Population Mitotic Cells (%) [11]: 0% | Population Normal (%) [11]: 87% | Population Pyknosed Nuclei (%) [11]: 61% | Population Tubulin-Different-Phenotype (%) [11]: 100% | Total Cell Count [11]: 203 | Population Apoptotic (%) [12]: 96% | Population Fragmented Nuclei (%) [12]: 21% | Population Healthy Nuclei (%) [12]: 38% | Population Hoechst High Intensity Objects (%) [12]: 23% | Population Membrane Permeable-Phenotype (%) [12]: 96% | Population Mitotic Cells (%) [12]: 3% | Population Normal (%) [12]: 76% | Population Pyknosed Nuclei (%) [12]: 40% | Total Cell Count [12]: 130
